PG9 binder – binds the HIV-1 gp120 antibody PG9 | TR-FRET gp120-PG9 antibody binding | inhibition, % at 6.7 µM | 360,000 compounds, 0.43% hits; in the data active = inhibition above about 8.5%
NR1D1 modulator – modulators of human Rev-erb alpha DNA binding; P20393; Rev-erbα–FITC-DNA binding, fluorescence polarization, 90 min; activity, % at 10 µM; 370,000 compounds, 0.79% hits; AID 1259318;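 active = activity above about 14%, limit read from the data; passing the limit was not always enough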
MC4R antagonist – blocks human MC4R cAMP signaling. AID 540295. inhibition, % at 6.5 µM. MC4R-expressing cells, MTII-stimulated cAMP, LANCE TR-FRET. 360,000 compounds, 0.48% hits;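 active = inhibition above its plate's cutoff, the mean of tested wells on that plate plus 3 SD, cut at about 29% in these data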
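Assay system: U2OS-MC4R stable cell line; Also added: Melanotan II; Technique: Eu-cAMP/anti-cAMP TR-FRET, emission 671 nm; Times: 30-min compound, 1-h challenge, 1-h detection, room temperature.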
NR2E3 ag-1 – NR2E3 (human) agonism | Q9Y5X4 | GST-NR2E3/biotin-RetCOR TR-FRET, 1536-well | inhibition of corepressor binding, % at 4.78 µM | 320,000 compounds, 0.12% hits;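 active = percent inhibition above the cutoff of mean plus 3 SD of all tested compounds, set per screening campaign, cut at about 20% in these data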
Target sequence (Q9Y5X4 whole entry, looked up): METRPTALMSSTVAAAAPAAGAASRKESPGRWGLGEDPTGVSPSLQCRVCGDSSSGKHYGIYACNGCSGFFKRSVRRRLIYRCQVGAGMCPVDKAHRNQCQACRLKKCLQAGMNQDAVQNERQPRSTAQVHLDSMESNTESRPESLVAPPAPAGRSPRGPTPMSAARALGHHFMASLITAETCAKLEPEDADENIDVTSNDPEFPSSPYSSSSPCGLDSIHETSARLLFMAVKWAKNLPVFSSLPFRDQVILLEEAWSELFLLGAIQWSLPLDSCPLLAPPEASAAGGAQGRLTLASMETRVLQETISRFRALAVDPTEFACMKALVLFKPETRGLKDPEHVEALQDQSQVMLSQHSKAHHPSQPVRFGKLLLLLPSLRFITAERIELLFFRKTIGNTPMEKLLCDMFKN
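Material – GST-tagged NR2E3 plus biotinylated RetCOR corepressor · Quantity – NR2E3 fusion 1.35 nM · Times – 5 h incubation at 4 °C · Medium – pH 7.5 Tris-based buffer · Technique – TR-FRET, Eu(K)-anti-GST donor, streptavidin-D2 acceptor, ex 340, em 617/671 nm · Benchmarks – high control biotin, low control 0.6% DMSO · Format – 1536-well plates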
MC4R barr agon – human MC4R agonism via beta-arrestin | activation, % at 8.9 µM | P32245 | U2OS MC4R beta-arrestin complementation, luminescence; percent of melanotan II response, DMSO zero | 360,000 compounds, 0.98% hits | AID 540308;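 active = activation above a per-plate cutoff, the mean activation of sample wells on that plate plus 3 SD, cut at about 8% in these data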
NR2E3 ag-2 – agonists of human NR2E3 nuclear receptor; Q9Y5X4; CHO-S Gal4-NCOR/VP16-NR2E3 two-hybrid, luciferase; inhibition of corepressor binding, % at 3.98 µM; 360,000 compounds, 0.35% hits;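 active = inhibition above the mean of all tested compounds plus 3 SD, cut at about 70% in these data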;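 note: higher means lower luciferase signal from less NR2E3 corepressor binding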
NR2E3 ag conf – NR2E3 agonism confirmed in two-hybrid assay. CHO-S mammalian two-hybrid NR2E3-NCOR, luciferase luminescence. inhibition, % at 3.98 µM. shares compounds with NR2E3 ag-2. AID 624378. 2,300 compounds, 51% hits;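 active = average inhibition above a cutoff equal to the mean inhibition of all tested compounds plus one SD, cut at about 70% in these data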
VP16 counter – GAL4-VP16 reporter inhibition in NR2E3 agonist counterscreen; inhibition, % at 3.98 µM; shares compounds with NR2E3 ag-2; AID 624379; CHO-S GAL4-VP16 luciferase reporter, luminescence; 2,300 compounds, 29% hits;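 active = mean inhibition above a cutoff equal to the average over all tested compounds plus one standard deviation, cut at about 70% in these data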;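 note: luciferase from a UAS reporter driven by GAL4-VP16 transactivation; higher means less reporter light so more repression of VP16 activity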
PG9 binder conf – PG9 antibody binding, confirmed; shares compounds with PG9 binder; TR-FRET PG9 antibody binding, biochemical; inhibition, % at 6.7 µM; 1,500 compounds, 90% hits; AID 651571; in the data active = inhibition above about 9%
PGV04 counter – binds control antibody PGV04 in PG9 binder counter-screen; TR-FRET PGV04 antibody-gp120 binding, biochemical; 1,500 compounds, 95% hits; shares compounds with PG9 binder; inhibition, % at 6.7 µM; AID 651604; in the data active = inhibition above about 9.5%
NR1D1 mod conf – Rev-erb alpha (human) modulation, hit confirmation; shares compounds with NR1D1 modulator; Rev-erb alpha FITC-DNA binding, fluorescence polarization, 90 min; activation, % at 25 µM; 3,000 compounds, 61% hits; AID 1259319;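 active = activation at or above a set limit, or at least 3 SD above the negative control mean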
RORg counter – affects RORgamma DNA binding in a Rev-erb alpha counter-screen | purified RORgamma protein-FITC-DNA binding, fluorescence polarization | AID 1259320 | IC50, µM | 910 compounds, 8% hits | shares compounds with NR1D1 modulator;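 active = Compounds whose fitted half-maximal concentration for disrupting protein-DNA binding is below 10 micromolar; the record names Rev-erb in its text, so the target is in doubt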
Large screens that a line does not name were inactive (follow-up assays come after a bar, where shown). Hits are enriched below; roughly 2.7% of the tested compounds scored in any of these assays.

Cc1ccc(C(C#N)c2ccc(C(=O)c3ccc(F)cc3)cc2)cc1 (centres undefined)	none | NR2E3 ag conf inactive | VP16 counter inactive
COc1ccc(CCNC(=O)CSc2nc3sc(C(=O)O)c(C)c3c(=O)[nH]2)cc1OC	none
COC(=O)c1cc(C)nc2c1c(C)nn2-c1ccccc1	none
O=C(c1ccc2c(=O)n(Cc3ccc(Cl)cc3)c(=S)[nH]c2c1)N1CCCC1	none
Cc1onc(-c2ccccc2)c1C(=O)Nc1ncc([N+](=O)[O-])s1	NR2E3 ag-2 101.1 | NR2E3 ag conf 98.9 | VP16 counter 81.0
C/C(=C\c1cccc(Cl)c1Cl)C(=O)c1c(C)cc(C)[nH]c1=O	none
CCN(CC)c1ccc(Nc2nc(N3CCOCC3)c3ccccc3n2)cc1	NR2E3 ag-2 72.5 | NR2E3 ag conf 74.5 | VP16 counter inactive
NC(=O)C1CCN(C(=O)CN(c2cccc(Cl)c2)S(=O)(=O)c2ccccc2)CC1	none
CCN1/C(=C/c2ccc3cc(C)ccc3[n+]2CC)Sc2ccccc21	NR1D1 modulator 111, NR2E3 ag-2 91 | NR2E3 ag conf 99 | VP16 counter 89 | NR1D1 mod conf 101 | RORg counter inactive
Cc1ccc(C)c(NC(=O)CN(C)C(=O)C2CCCC2)c1	none
Cn1c(=O)oc2cc(S(=O)(=O)N3CCN(c4ccc(F)cc4)CC3)ccc21	none
CCOC(=O)c1c(NC(=O)CSc2nnc(-c3ccccc3)n2CC)sc(C(C)=O)c1C	none
CC1OC2CC(=O)OC2C2=C1C(=O)c1c(O)cccc1C2=O (centres undefined)	PG9 binder 15, NR2E3 ag-2 101 (no result: NR2E3 ag-1) | NR2E3 ag conf 98 | VP16 counter 98 | PG9 binder conf 14 | PGV04 counter 17
Cc1nc2ccccc2n1Cc1ccc(Br)cc1	NR2E3 ag-2 84 | NR2E3 ag conf 94 | VP16 counter 85
CC(C)(C)c1ccc(CC(=O)N2CCC2(C)C(=O)Nc2ccc3[nH]ncc3c2)cc1 (centres undefined)	none (no result: NR2E3 ag-1) | NR2E3 ag conf inactive | VP16 counter inactive
Fc1ccc(NC(=S)NNc2ncc(C(F)(F)F)cc2Cl)c(F)c1	NR2E3 ag-2 80 | NR2E3 ag conf inactive | VP16 counter inactive
CC(C)(C)c1ccc(C(=O)N2CCC2(C)C(=O)Nc2cccc(C#N)c2)cc1 (centres undefined)	none (no result: NR2E3 ag-1) | NR2E3 ag conf inactive | VP16 counter inactive
C/C(=N\NC(=O)CNC(=O)c1ccc2c(c1)OCCO2)c1ccco1	none
Cc1nc2ccccc2c(N)c1C(=O)/C=C/c1ccccc1	none | NR2E3 ag conf inactive | VP16 counter inactive
Cc1ccc(-c2nc(C#N)c(N3CCC(C)CC3)o2)cc1	none
O=C(CN1CCCCC1)Nc1cc(Cl)ccc1Cl	none
c1cncc(CNc2ncnc3sccc23)c1	none
CC(C)CNc1ncnc2c1ncn2[C@H]1CN(Cc2ccc(-c3ccccc3)cc2)C[C@@H](CO)O1	none (no result: NR2E3 ag-1) | NR2E3 ag conf 89 | VP16 counter inactive
CCCc1nn(C)c(C(=O)Nc2ccc(C)c(C)c2)c1Cl	none
Cc1nnc(SCC(=O)NC(=O)Nc2ccc3c(c2)OCCO3)s1	none

Source: PubChem BioAssay (several laboratories)
